Laboratory results: ChEMBL document CHEMBL3745670, “Synthesis and biological evaluation of novel lipoamino acid derivatives” (Bioorg Med Chem Lett, 2016)
In brackets after ≈: the same amount, converted by molar mass. One block for each compound: values may come before it.

Legend:
Micrococcus luteus [1] = assay: Bactericidal activity against Micrococcus luteus MTCC 2470 after 24 hrs; assay type: functional; settings: MTCC 2470, 24 h
Summary of the method: (§1)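 Minimum bactericidal concentration was determined on four Gram-positive strains, for the compounds active in the preliminary antibacterial screen.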

Pseudomonas aeruginosa = assay: Antibacterial activity against Pseudomonas aeruginosa MTCC 2453 after 24 hrs by well diffusion assay; assay type: functional; settings: MTCC 2453, 24 h
Micrococcus luteus [2] = assay: Antibacterial activity against Micrococcus luteus MTCC 2470 after 24 hrs by well diffusion assay; assay type: functional; settings: MTCC 2470, 24 h
Staphylococcus aureus [3] = assay: Antibacterial activity against Staphylococcus aureus MTCC 96 after 24 hrs by well diffusion assay; assay type: functional; settings: MTCC 96, 24 h
Bacillus subtilis [4] = assay: Antibacterial activity against Bacillus subtilis MTCC 121 after 24 hrs by well diffusion assay; assay type: functional; settings: MTCC 121, 24 h
Bacillus subtilis [5] = assay: Bactericidal activity against Bacillus subtilis MTCC 121 after 24 hrs by well diffusion assay; assay type: functional; settings: MTCC 121, 24 h; summary of the method: as §1
Bacillus subtilis [6] = assay: Antibiofilm activity against Bacillus subtilis MTCC 121 after 24 hrs by well diffusion assay by crystal violet staining based method; assay type: functional, organism-based; settings: MTCC 121, 24 h
Summary of the method: (§2)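 Biofilm inhibition was tested on the four Gram-positive strains, using crystal violet staining.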

Candida albicans [7] = assay: Antifungal activity against Candida albicans MTCC 3017 after 24 hrs by well diffusion assay; assay type: functional; settings: MTCC 3017, 24 h
Summary of the method: (§3)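 Well diffusion screen against Candida and related fungal strains. Read-out is MIC in µg/mL, with miconazole as the reference drug.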

Escherichia coli = assay: Antibacterial activity against Escherichia coli MTCC 739 after 24 hrs by well diffusion assay; assay type: functional; settings: MTCC 739, 24 h
Micrococcus luteus [8] = assay: Antibiofilm activity against Micrococcus luteus MTCC 2470 after 24 hrs by crystal violet staining based method; assay type: functional, organism-based; settings: MTCC 2470, 24 h; summary of the method: as §2
Raoultella planticola = assay: Antibacterial activity against Klebsiella planticola MTCC 530 after 24 hrs by well diffusion assay; assay type: functional; settings: MTCC 530, 24 h
Staphylococcus aureus [9] = assay: Antibacterial activity against Staphylococcus aureus MLS-16 MTCC 2940 after 24 hrs by well diffusion assay; assay type: functional; settings: MLS-16 MTCC 2940, 24 h
HepG2 = assay: Cytotoxicity against human HepG2 cells by MTT assay; assay type: functional, cell-based
Staphylococcus aureus [10] = assay: Bactericidal activity against Staphylococcus aureus MTCC 96 after 24 hrs; assay type: functional; settings: MTCC 96, 24 h; summary of the method: as §1
Staphylococcus aureus [11] = assay: Antibiofilm activity against Staphylococcus aureus MTCC 96 after 24 hrs by crystal violet staining based method; assay type: functional, organism-based; settings: MTCC 96, 24 h; summary of the method: as §2
[12] = Cytotoxicity against human SKOV3 cells by MTT assay; assay type: functional, cell-based; settings: SK-OV-3
MDA-MB-231 = assay: Cytotoxicity against human MDA-MB-231 cells by MTT assay; assay type: functional, cell-based
[13] = Cytotoxicity against human DU145 cells by MTT assay; assay type: functional, cell-based; settings: DU-145
Staphylococcus aureus [14] = assay: Bactericidal activity against Staphylococcus aureus MLS-16 MTCC 2940 after 24 hrs; assay type: functional; settings: MLS-16 MTCC 2940, 24 h; summary of the method: as §1
Candida albicans [15] = assay: Antifungal activity against Candida albicans MTCC 1637 after 24 hrs by well diffusion assay; assay type: functional; settings: MTCC 1637, 24 h; summary of the method: as §3
Candida parapsilosis [16] = assay: Inhibition of ergosterol biosynthesis in Candida parapsilosis MTCC 1744 assessed as mean ergosterol content at 8 ug/ml after 20 hrs by spectrophotometric analysis (Rvb=1.62 +/- 0.08 ug/ml); assay type: functional
Pichia sporocuriosa = assay: Antifungal activity against Issatchenkia hanoiensis MTCC 4755 after 24 hrs by well diffusion assay; assay type: functional; settings: MTCC 4755, 24 h; summary of the method: as §3
Pichia kudriavzevii = assay: Antifungal activity against Pichia kudriavzevii MTCC 3020 after 24 hrs by well diffusion assay; assay type: functional; settings: MTCC 3020, 24 h; summary of the method: as §3
Candida albicans [17] = assay: Antifungal activity against Candida albicans MTCC 4748 after 24 hrs by well diffusion assay; assay type: functional; settings: MTCC 4748, 24 h; summary of the method: as §3
Candida albicans [18] = assay: Antifungal activity against Candida albicans MTCC 3018 after 24 hrs by well diffusion assay; assay type: functional; settings: MTCC 3018, 24 h; summary of the method: as §3
Candida albicans [19] = assay: Antifungal activity against Candida albicans MTCC 227 after 24 hrs by well diffusion assay; assay type: functional; settings: MTCC 227, 24 h; summary of the method: as §3
Candida albicans [20] = assay: Antifungal activity against Candida albicans MTCC 7315 after 24 hrs by well diffusion assay; assay type: functional; settings: MTCC 7315, 24 h; summary of the method: as §3
[Candida] aaseri = Antifungal activity against Candida aaseri MTCC 1962 after 24 hrs by well diffusion assay; assay type: functional; settings: Yamadazyma aaseri, MTCC 1962, 24 h; summary of the method: as §3
Candida parapsilosis [21] = assay: Inhibition of ergosterol biosynthesis in Candida parapsilosis MTCC 1744 assessed as mean ergosterol content at 16 ug/ml after 20 hrs by spectrophotometric analysis (Rvb=1.62 +/- 0.08 ug/ml); assay type: functional
Candida albicans [22] = assay: Antifungal activity against Candida albicans MTCC 3958 after 24 hrs by well diffusion assay; assay type: functional; settings: MTCC 3958, 24 h; summary of the method: as §3
Candida parapsilosis [23] = assay: Antifungal activity against Candida parapsilosis MTCC 1744 after 24 hrs by well diffusion assay; assay type: functional; settings: Lodderomyces parapsilosis, MTCC 1744, 24 h; summary of the method: as §3
Candida albicans [24] = assay: Antifungal activity against Candida albicans MTCC 854 after 24 hrs by well diffusion assay; assay type: functional; settings: MTCC 854, 24 h; summary of the method: as §3
Candida albicans [25] = assay: Antifungal activity against Candida albicans MTCC 183 after 24 hrs by well diffusion assay; assay type: functional; settings: MTCC 183, 24 h; summary of the method: as §3
Nakaseomyces glabratus = assay: Antifungal activity against Candida glabrata MTCC 3019 after 24 hrs by well diffusion assay; assay type: functional; settings: MTCC 3019, 24 h; summary of the method: as §3
Candida parapsilosis [26] = assay: Inhibition of ergosterol biosynthesis in Candida parapsilosis MTCC 1744 assessed as mean ergosterol content at 2 ug/ml after 20 hrs by spectrophotometric analysis (Rvb=1.62 +/- 0.08 ug/ml); assay type: functional
Candida parapsilosis [27] = assay: Inhibition of ergosterol biosynthesis in Candida parapsilosis MTCC 1744 assessed as mean ergosterol content at 4 ug/ml after 20 hrs by spectrophotometric analysis (Rvb=1.62 +/- 0.08 ug/ml); assay type: functional

Compound: CCCCCCCCC(CCCCCCCCC(=O)OC)SCC(=O)N[C@H](C(=O)OC)c1c[nH]cn1 (stereo partly drawn)
MBC (Micrococcus luteus [1]): 7.8 µg/mL (≈ 14.8 µM)
MIC (Pseudomonas aeruginosa): > 125 µg/mL
MIC (Micrococcus luteus [2]): 3.9 µg/mL (≈ 7.42 µM)
MIC (Staphylococcus aureus [3]): > 125 µg/mL
MIC (Bacillus subtilis [4]): 3.9 µg/mL (≈ 7.42 µM)
MBC (Bacillus subtilis [5]): 3.9 µg/mL (≈ 7.42 µM)
IC50 (Bacillus subtilis [6]): 1900 nM
MIC (Candida albicans [7]): > 125 µg/mL
MIC (Escherichia coli): > 125 µg/mL
IC50 (Micrococcus luteus [8]): 2100 nM
MIC (Raoultella planticola): > 125 µg/mL
MIC (Staphylococcus aureus [9]): > 125 µg/mL

Compound: O=C(O)c1cn(C2CC2)c2cc(N3CCNCC3)c(F)cc2c1=O [CIPROFLOXACIN]
MBC (Micrococcus luteus [1]): 0.9 µg/mL (≈ 2.72 µM)
MIC (Pseudomonas aeruginosa): 0.9 µg/mL (≈ 2.72 µM)
MIC (Micrococcus luteus [2]): 0.9 µg/mL (≈ 2.72 µM)
MIC (Staphylococcus aureus [3]): 0.9 µg/mL (≈ 2.72 µM)
MIC (Bacillus subtilis [4]): 0.9 µg/mL (≈ 2.72 µM)
MBC (Bacillus subtilis [5]): 1.9 µg/mL (≈ 5.73 µM)
IC50 (Bacillus subtilis [6]): 500 nM
MBC (Staphylococcus aureus [10]): 1.9 µg/mL (≈ 5.73 µM)
MIC (Candida albicans [7]): > 125 µg/mL
MIC (Escherichia coli): 0.9 µg/mL (≈ 2.72 µM)
IC50 (Micrococcus luteus [8]): 500 nM
MBC (Staphylococcus aureus [14]): 1.9 µg/mL (≈ 5.73 µM)
MIC (Raoultella planticola): 0.9 µg/mL (≈ 2.72 µM)
MIC (Staphylococcus aureus [9]): 0.9 µg/mL (≈ 2.72 µM)

Compound: COc1cccc2c1C(=O)c1c(O)c3c(c(O)c1C2=O)C[C@@](O)(C(=O)CO)C[C@@H]3O[C@H]1C[C@H](N)[C@H](O)[C@H](C)O1 [DOXORUBICIN]
IC50 (HepG2): 800 nM
IC50 [12]: 800 nM
IC50 (MDA-MB-231): 700 nM

Now from value to compound, other results behind:

MIC (Pseudomonas aeruginosa): > 125 µg/mL
MIC (Micrococcus luteus [2]): 31.2 µg/mL (≈ 60.5 µM)
MIC (Staphylococcus aureus [3]): 31.2 µg/mL (≈ 60.5 µM)
MIC (Bacillus subtilis [4]): > 125 µg/mL
MIC (Candida albicans [7]): > 125 µg/mL
IC50 (Staphylococcus aureus [11]): 21500 nM
MIC (Escherichia coli): > 125 µg/mL
IC50 (Micrococcus luteus [8]): 16800 nM
MIC (Staphylococcus aureus [9]): > 125 µg/mL
Compound: CCCCCCCCC(CCCCCCCCC(=O)OC)SCC(=O)N[C@H](C(=O)OC)[C@@H](C)CC (stereo partly drawn)
MBC (Micrococcus luteus [1]): 31.2 µg/mL (≈ 60.5 µM)
IC50 (HepG2): 15300 nM
MBC (Staphylococcus aureus [10]): 31.2 µg/mL (≈ 60.5 µM)
IC50 [12]: 16400 nM
MIC (Raoultella planticola): > 125 µg/mL
IC50 (MDA-MB-231): 22400 nM
IC50 [13]: 19000 nM

MIC (Candida albicans [15]): 7.8 µg/mL (≈ 18.7 µM)
MIC (Pichia sporocuriosa): 7.8 µg/mL (≈ 18.7 µM)
MIC (Pichia kudriavzevii): 7.8 µg/mL (≈ 18.7 µM)
MIC (Candida albicans [17]): 7.8 µg/mL (≈ 18.7 µM)
MIC (Pseudomonas aeruginosa): > 125 µg/mL
MIC (Candida albicans [18]): 7.8 µg/mL (≈ 18.7 µM)
MIC (Micrococcus luteus [2]): > 125 µg/mL
MIC (Staphylococcus aureus [3]): > 125 µg/mL
MIC (Bacillus subtilis [4]): > 125 µg/mL
MIC (Candida albicans [19]): 7.8 µg/mL (≈ 18.7 µM)
MIC (Candida albicans [20]): 7.8 µg/mL (≈ 18.7 µM)
MIC ([Candida] aaseri): 7.8 µg/mL (≈ 18.7 µM)
MIC (Candida albicans [22]): 7.8 µg/mL (≈ 18.7 µM)
MIC (Candida albicans [7]): 7.8 µg/mL (≈ 18.7 µM)
MIC (Escherichia coli): > 125 µg/mL
MIC (Candida parapsilosis [23]): 7.8 µg/mL (≈ 18.7 µM)
MIC (Candida albicans [24]): 7.8 µg/mL (≈ 18.7 µM)
MIC (Candida albicans [25]): 7.8 µg/mL (≈ 18.7 µM)
MIC (Nakaseomyces glabratus): 7.8 µg/mL (≈ 18.7 µM)
MIC (Staphylococcus aureus [9]): > 125 µg/mL
Compound: Clc1ccc(COC(Cn2ccnc2)c2ccc(Cl)cc2Cl)c(Cl)c1 (stereo not drawn) [MICONAZOLE]
MFC (Candida albicans [15]): 15.6 µg/mL (≈ 37.5 µM)
Activity (Candida parapsilosis [16]): 0.24 µg/mL
MFC (Pichia sporocuriosa): 7.8 µg/mL (≈ 18.7 µM)
MFC (Pichia kudriavzevii): 7.8 µg/mL (≈ 18.7 µM)
MFC (Candida albicans [17]): 7.8 µg/mL (≈ 18.7 µM)
MFC (Candida albicans [18]): 7.8 µg/mL (≈ 18.7 µM)
MFC (Candida albicans [19]): 15.6 µg/mL (≈ 37.5 µM)
MFC (Candida albicans [20]): 15.6 µg/mL (≈ 37.5 µM)
MFC ([Candida] aaseri): 15.6 µg/mL (≈ 37.5 µM)
Activity (Candida parapsilosis [21]): 0.09 µg/mL
MFC (Candida albicans [22]): 7.8 µg/mL (≈ 18.7 µM)
MFC (Candida parapsilosis [23]): 7.8 µg/mL (≈ 18.7 µM)
MFC (Candida albicans [24]): 7.8 µg/mL (≈ 18.7 µM)
MFC (Candida albicans [25]): 7.8 µg/mL (≈ 18.7 µM)
MFC (Nakaseomyces glabratus): 7.8 µg/mL (≈ 18.7 µM)
Activity (Candida parapsilosis [26]): 1.28 µg/mL
MIC (Raoultella planticola): > 125 µg/mL
Activity (Candida parapsilosis [27]): 0.54 µg/mL
